Shown are actives, neighbours in structure and some others; about 4% of the full set was active somewhere.
Mdm2 MdmX PPI = human Mdm2/MdmX binding inhibition; inhibition, % at 8 µM; 3% of 330,000 active; SaOS-2 split-luciferase Mdm2/MdmX complementation, luminescence; O15151+Q00987; AID 485346;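 active = inhibition of at least 50% at 8 µM in the primary screen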
Target sequence (O15151 whole entry, looked up): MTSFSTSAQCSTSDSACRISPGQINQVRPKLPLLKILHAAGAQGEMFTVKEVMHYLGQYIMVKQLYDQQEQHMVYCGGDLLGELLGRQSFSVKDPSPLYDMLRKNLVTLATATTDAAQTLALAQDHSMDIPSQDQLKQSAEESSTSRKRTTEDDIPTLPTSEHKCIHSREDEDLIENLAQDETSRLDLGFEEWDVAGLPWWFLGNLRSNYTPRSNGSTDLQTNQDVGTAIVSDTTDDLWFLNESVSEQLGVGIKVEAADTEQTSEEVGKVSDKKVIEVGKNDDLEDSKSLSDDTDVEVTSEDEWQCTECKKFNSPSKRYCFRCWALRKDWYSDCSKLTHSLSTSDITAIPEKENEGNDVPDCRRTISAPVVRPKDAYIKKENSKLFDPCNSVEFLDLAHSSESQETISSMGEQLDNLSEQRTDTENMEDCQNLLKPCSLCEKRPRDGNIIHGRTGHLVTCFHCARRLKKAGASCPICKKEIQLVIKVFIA
Target sequence (Q00987 whole entry, looked up): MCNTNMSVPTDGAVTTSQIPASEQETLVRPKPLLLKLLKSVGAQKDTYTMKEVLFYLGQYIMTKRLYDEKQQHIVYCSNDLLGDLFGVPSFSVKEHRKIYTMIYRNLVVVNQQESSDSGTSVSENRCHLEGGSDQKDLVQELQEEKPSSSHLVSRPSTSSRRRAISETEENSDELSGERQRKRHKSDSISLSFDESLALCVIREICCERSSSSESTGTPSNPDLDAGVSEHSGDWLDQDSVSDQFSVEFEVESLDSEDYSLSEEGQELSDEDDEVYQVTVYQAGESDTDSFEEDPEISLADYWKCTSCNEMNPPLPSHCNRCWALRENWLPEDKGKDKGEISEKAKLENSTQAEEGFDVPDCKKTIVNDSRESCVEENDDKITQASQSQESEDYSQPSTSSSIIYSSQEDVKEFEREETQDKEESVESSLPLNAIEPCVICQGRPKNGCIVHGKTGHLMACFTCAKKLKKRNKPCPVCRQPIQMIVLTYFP
UPR CHOP act = apoptotic UPR (CHOP) activation | CHO-CHOP luciferase reporter, luminescence; percent of tunicamycin response over DMSO baseline | 0.34% of 330,000 active | activation, % at 10 µM | AID 449763;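 active = at 10 µM dose, activation of 40% or more, normalized to positive control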;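 also: 100% = tunicamycin at 10 µg/mL and 0% = DMSO alone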
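assay system = CHO CHOP reporter cells | amount = 500 CHO-CHOP cells per well | buffer or medium = F12 with 10% FBS | incubation = 16-18 h cell attachment, then 6 h compound exposure, 37 °C | detection = luminescence read with Steady-Glo | read-out = percent activation relative to tunicamycin control | controls = tunicamycin high control, DMSO low control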
XBP1 UPR activ = adaptive UPR (XBP1) activation; CHO-XBP1 luciferase reporter, IRE1-XBP1 UPR activation, luminescence; percent of tunicamycin response, DMSO as zero; activation, % at 20 µM; 0.33% of 330,000 active;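 active = versus positive control, 20 µM dose yields 30% or more activation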;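 also: 100% = tunicamycin at 10 µg/mL and 0% = DMSO only wells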
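Material: CHO cell line with stable XBP1 luciferase reporter; schedule: 16-18 h cell attachment at 37 °C, then 6 h compound exposure; signal: glow luminescence from Steady-Glo reagent; medium: serum-containing F12 medium, 10% FBS; benchmarks: tunicamycin 10 µg/mL and vehicle-only wells; read-out: percent activation relative to tunicamycin reference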
ABHD5 PLIN5 PPI = inhibitors of human ABHD5-perilipin-5 interaction; Split G. princeps luciferase complementation, luminescence, 4 h; inhibition, % at 4 µM; 0.78% of 360,000 active;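 active = inhibition above the mean inhibition across every tested compound plus 3 SD, cut at about 22% in these data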;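 also: 0% = DMSO only wells and the 100% control is not disclosed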
Exocytosis inh = blocks lytic granule exocytosis; TALL-104 LAMP-1 surface exposure, flow cytometry; cells stimulated with thapsigargin and PMA; inhibition, % at 10 µM; 0.66% of 360,000 active; AID 651702;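 active = inhibition above about 55%, limit read from the data; inconclusive = no clear call, values can overlap the other calls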
UPR CHOP confirm = confirmation of apoptotic unfolded protein response (CHOP) activators; shares compounds with UPR CHOP act; 64% of 1,000 active; CHO-CHOP cells, CHOP-luciferase reporter luminescence; percent of tunicamycin response, DMSO as zero; activation, % at 10 µM; in the data active = activation above about 33%;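 also: 0% = DMSO wells and 100% = tunicamycin 10 µg/mL wells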
UPR XBP1 confirm = adaptive UPR (XBP1) activation, confirmed. shares compounds with XBP1 UPR activ. CHO-XBP1 IRE1-XBP1 luciferase reporter, luminescence. activation, % at 20 µM. 63% of 1,000 active. AID 485299;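 active = reporter signal at least 30% of the positive control's activation in two or more of four replicate wells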;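 also: plate controls were DMSO negative control for no effect and tunicamycin 10 µg/mL positive control for full effect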
Mdm2-MdmX conf = confirmation of human Mdm2/MdmX interaction inhibitors | inhibition, % at 8 µM | 55% of 10,000 active | shares compounds with Mdm2 MdmX PPI | Mdm2-MdmX binding, luminescent assay; in the data active = inhibition above about 40%
Full FLuc ctr = full-length luciferase inhibition in Mdm2/MdmX counter-screen; shares compounds with Mdm2 MdmX PPI; SaOS-2 full-length luciferase counterscreen, luminescence; inhibition, % at 8 µM; 77% of 6,200 active;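 active = mean inhibition at 8 µM reaching about 37%, which flags the compound as non-specific, limit read from the data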;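 also: p53-null SaOS-2 cells with luciferase driven by a doxycycline-inducible promoter; compound on cells about two nights before reading with doxycycline added after day one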
ABHD5 PLIN5 conf = confirmation of human ABHD5-PLIN5 interaction inhibitors; inhibition, % at 4 µM; biochemical ABHD5-PLIN5 interaction, luminescence; 67% of 2,200 active; AID 651612; shares compounds with ABHD5 PLIN5 PPI; in the data active = inhibition above about 23%;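 also: 0% = DMSO vehicle wells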
HNF4 counter = counter-screen for ABHD5-PLIN5 inhibitors: HNF4 split-luciferase | shares compounds with ABHD5 PLIN5 PPI | 77% of 2,200 active | inhibition, % at 4 µM | HNF4 dimerization, luminescence, biochemical;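 active = mean inhibition across replicate wells exceeding the computed hit threshold, cut at about 13% in these data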;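 also: light from luciferase halves that rejoin when HNF4 fusion proteins dimerize; 0% = DMSO only wells and the 100% control is not given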
* hit, by the source's call; ? = inconclusive; · = no result shown.

SMILES	Mdm2 MdmX PPI	UPR CHOP act	XBP1 UPR activ	ABHD5 PLIN5 PPI	Exocytosis inh	UPR CHOP confirm	Mdm2-MdmX conf	others
O=C(/C=C\c1ccc(-c2ccccc2)o1)c1ccccc1	31	79*	10	38*	86*	4	·	ABHD5 PLIN5 conf=67*;HNF4 counter=90*
O=C(O)/C=C/C(=O)c1ccc2c(c1)CCc1ccccc1-2	67*	126*	1	95*	11	7	26	ABHD5 PLIN5 conf=104*;HNF4 counter=110*
COc1ccc(OC)c(C(=O)c2coc3cc(Br)c(O)c(Br)c23)c1	15	2	2	5	-6	·	·
CC(=O)c1cccc(Nc2nc(=O)c3cccnc3s2)c1	15	1	-1	6	1	·	·
CCCCCCCCCn1c2c(c(=N)c3c1CCC3)CCCC2	98*	72*	44*	11	47	79*	96*	UPR XBP1 confirm=44*;Full FLuc ctr=9
Cc1ccccc1C(=O)N1CCC(C(=O)N(C)CC(=O)Nc2cccc(F)c2)CC1	26	1	-3	-1	6	·	·
O=C(CCc1nnc(Cc2ccc(-c3ccccc3)cc2)o1)NCCc1ccccn1	-14	1	-3	1	-2	·	·
FC(F)c1nc2ccccc2[nH]1	-24	0	-2	-3	0	·	·
CC(NC(=O)CN(c1cccc(C(F)(F)F)c1)S(=O)(=O)c1ccc(Cl)c([N+](=O)[O-])c1)c1ccccc1 (centres undefined)	82*	104*	3	9	0	140*	55*	Full FLuc ctr=35
CCCc1nnc(NC(=O)CCC(=O)N2CCN(c3nc(C)cc(C)n3)CC2)s1	10	0	0	-8	10	·	·
CCSC1(SCC)N=C(N)C2(C#N)C(c3ccc(OC)c(OC)c3OC)C12C#N (centres undefined)	69*	214*	20	25*	3	307*	50*	Full FLuc ctr=17;ABHD5 PLIN5 conf=78*;HNF4 counter=72*
O=C1Nc2ccccc2/C1=C\C(=O)c1ccccc1	37	98*	13	50*	24	237*	·	ABHD5 PLIN5 conf=82*;HNF4 counter=96*
C(=N\Nc1nc2ccccc2[nH]1)/c1ccc2c(c1)OCCO2	-75	0	-4	9	14	·	·
Cc1ccc(-n2nnnc2SCC(=O)Nc2sc(C)c(C)c2C#N)cc1C	8	-2	3	-6	6	·	·
Nc1cc(=O)[nH]c(SCc2cccc3ccccc23)n1	31	4	-1	3	-19	·	·
Cc1ccc(/C=C/C(=O)N2CC(C)CC(C)C2)o1 (centres undefined)	-13	68*	0	28*	102*	2	·	ABHD5 PLIN5 conf=23*;HNF4 counter=36*
CSc1nnc(NC(=O)c2nc(S(=O)(=O)Cc3ccccc3)ncc2Cl)s1	99*	56*	-8	23*	35	61*	94*	Full FLuc ctr=2;ABHD5 PLIN5 conf=69*;HNF4 counter=42*
COc1ccc(CC(=O)Oc2ccc(C(C)C)cc2)cc1S(=O)(=O)N1CCOCC1	-4	0	-4	13	-6	·	·
O=C(Nc1nc2c(s1)CCCC2)c1ccc(S(=O)(=O)N2CCCc3ccccc32)cc1	49	0	-2	-4	7	·	·
CCN(CC)c1ccc(S(=O)(=O)Nc2cc(Cl)ccc2Cl)cc1NC(=S)NC(=O)C1CCCC1	17	1	5	-17	0	·	·
Cc1nc(SCC(=O)NCC2CCCO2)c2c3c(sc2n1)CCC3 (centres undefined)	24	1	-1	-3	-3	·	·
CCOC(=O)C1CCN(CC(=O)Nc2c(C(=O)OC)[nH]c3ccc(Cl)cc23)CC1	34	-2	7	7	0	·	·
COc1ccc(C(=O)Cn2c(C(=O)/C=C/c3ccccc3)nc3ccccc32)cc1	72*	314*	13	19	6	348*	46*	Full FLuc ctr=61*
COc1ccc(C(=O)/C=C/c2ccc(O)cc2)c(O)c1C/C=C(\C)CCC=C(C)C	68*	11	83*	-11	4	·	-4	UPR XBP1 confirm=31*
N#Cc1ccccc1Cn1cc(/C=C/[N+](=O)[O-])c2ccccc21	47	85*	1	69*	61*	5	·	ABHD5 PLIN5 conf=100*;HNF4 counter=96*
SMILES	Mdm2 MdmX PPI	UPR CHOP act	XBP1 UPR activ	ABHD5 PLIN5 PPI	Exocytosis inh	UPR CHOP confirm	Mdm2-MdmX conf	others
COc1cc(C(Nc2ccccn2)c2ccc3ccc(C)nc3c2O)cc(OC)c1O (centres undefined)	79*	263*	1	14	105*	251*	81*	Full FLuc ctr=51*
CC(C)c1nnc(NC(=O)c2nc(S(=O)(=O)Cc3ccccc3)ncc2Cl)s1	97*	62*	-9	35*	12	8	76*	Full FLuc ctr=50*;ABHD5 PLIN5 conf=85*;HNF4 counter=68*
CC1=CC(C)(C)Nc2ccc(OC(=O)CN3C(=O)CCC3=O)cc21	55*	87*	-4	80*	0	92*	11	ABHD5 PLIN5 conf=96*;HNF4 counter=33*
CC(C)(C)n1nnnc1C(C1CC1)N1CCN(C/C=C/c2ccccc2)CC1 (centres undefined)	·	·	·	5	-6	·	·
COc1ccccc1Nc1nc(-c2sc(NC(=O)c3ccco3)nc2C)cs1	13	1	0	-29	5	·	·
CCCCN(C(=O)COc1ccc(C)cc1OC)c1c(N)n(CCC)c(=O)[nH]c1=O	4	4	-1	1	-2	·	·
c1ccc(N2CCN(c3nc(-c4ccccn4)nc4ccccc34)CC2)cc1	59*	97*	17	4	-5	21	31
O=C(/C=C\c1ccccc1)Nc1ccc(NC(=O)c2ccco2)cc1	11	0	-2	6	30	·	·
CNC(=O)c1cccc2cccc(Sc3ccccc3C(=O)O)c12	27	-2	2	5	2	·	·
O=C(Cn1nnc(-c2ccccc2Cl)n1)Nc1cccc(S(=O)(=O)N2CCCC2)c1	12	1	-2	-5	8	·	·
CN(C)CC(C(=O)c1ccccc1)c1ccccc1 (centres undefined)	100*	159*	-3	31*	39	41*	85*	Full FLuc ctr=52*;ABHD5 PLIN5 conf=13;HNF4 counter=100*
O=C(N/N=C/c1ccccn1)c1cc(-c2ccccc2)nc2ccccc12	71*	133*	-4	-2	6	131*	3
CC(NC(=S)NCc1ccc(F)cc1)C12CC3CC(CC(C3)C1)C2 (centres undefined)	0	0	-1	-6	0	·	·

Bioassay records (PubChem)
